Sampled rows, rich in hits. Any-hit rate of the full collection: about 2.5%.
HTR2A ag = activates the mouse 5-HT2A serotonin receptor; P35363; CHO-K1 mHTR2A beta-arrestin complementation, luminescence; percent of 30 µM serotonin response; activation, % at 7.6 µM; 0.66% of 360,000 active;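 active = activation above a run cutoff, the mean activation of all tested compounds plus 3 SD, cut at about 14% in these data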
VIM-2 inh = inhibitors of Pseudomonas aeruginosa VIM-2 metallo-beta-lactamase; purified VIM-2, nitrocefin hydrolysis, epi-absorbance fluorescence; inhibition, % at 5.6 µM; 0.89% of 290,000 active;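 active = inhibition above the mean of all tested compounds plus 3 SD, cutoff set per screening run, cut at about 7.5% in these data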;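 note: red hydrolysis product quenches plate fluorescence so inhibitors raise well fluorescence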
dFosB activator = enhances mouse delta FosB homodimer DNA binding; activation, % at 25 µM; purified delta FosB, TAMRA-CDK5 oligo fluorescence polarization; percent of positive-control signal above neutral wells; 0.99% of 340,000 active; AID 493131;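 active = mean activation above about 17%, with every replicate also reaching it, limit read from the data, passing the limit was not always enough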
Target sequence (P13346 whole entry, looked up): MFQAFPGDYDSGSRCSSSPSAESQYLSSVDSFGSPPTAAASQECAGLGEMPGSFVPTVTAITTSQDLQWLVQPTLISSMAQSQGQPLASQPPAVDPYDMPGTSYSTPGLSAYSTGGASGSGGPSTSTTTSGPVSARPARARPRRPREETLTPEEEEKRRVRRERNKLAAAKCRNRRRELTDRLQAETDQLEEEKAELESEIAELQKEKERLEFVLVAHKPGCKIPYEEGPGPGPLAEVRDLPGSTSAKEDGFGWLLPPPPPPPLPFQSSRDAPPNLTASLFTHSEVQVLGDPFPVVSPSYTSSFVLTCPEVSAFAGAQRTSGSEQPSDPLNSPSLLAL
IMP-1 inh = inhibitors of Pseudomonas aeruginosa IMP-1 metallo-beta-lactamase. inhibition, % at 5.6 µM. AID 1556. purified IMP-1, nitrocefin hydrolysis, epi-absorbance fluorescence. 0.45% of 290,000 active;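 active = inhibition above the mean plus 3 SD of all compounds in the same screening run, cut at about 4.5% in these data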
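System: purified recombinant IMP-1 beta-lactamase. Medium: Zinc- and detergent-supplemented HEPES buffer, pH 7.1. Compound: one 5.6 µM dose […]. Schedule: 15 min preincubation plus 25 min reaction at 25 °C. Technique: Epi-absorbance fluorescence, 480 nm excitation, 530 nm emission.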
OPRM1 ag = counter-screen for mouse HTR2A agonists: human mu opioid receptor agonists; activation, % at 9.3 µM; shares compounds with HTR2A ag; 5.3% of 2,300 active; U2OS OPRM1 beta-arrestin PathHunter, luminescence; DMSO 0%, DAMGO 9.3 µM 100%; AID 624380;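 active = mean activation above the mean of DMSO-only wells plus 3 SD, cut at about 0.5% in these data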
Target sequence (P35372 whole entry, looked up): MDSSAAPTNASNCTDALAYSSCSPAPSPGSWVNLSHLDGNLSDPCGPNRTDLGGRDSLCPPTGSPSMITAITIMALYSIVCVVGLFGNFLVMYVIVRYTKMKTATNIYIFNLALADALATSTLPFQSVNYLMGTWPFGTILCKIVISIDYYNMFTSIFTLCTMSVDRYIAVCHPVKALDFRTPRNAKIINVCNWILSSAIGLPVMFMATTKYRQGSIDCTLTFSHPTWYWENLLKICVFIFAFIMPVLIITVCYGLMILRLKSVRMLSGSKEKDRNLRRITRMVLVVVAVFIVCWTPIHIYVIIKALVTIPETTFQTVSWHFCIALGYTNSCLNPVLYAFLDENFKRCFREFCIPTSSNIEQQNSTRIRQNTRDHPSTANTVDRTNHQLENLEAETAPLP
m5-HT2A ag conf = confirmation of mouse HTR2A serotonin receptor agonists; shares compounds with HTR2A ag; CHO-K1 PathHunter beta-arrestin recruitment, luminescence; DMSO 0%, 30 µM serotonin 100%; activation, % at 7.6 µM; 19% of 2,300 active;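 active = mean activation across triplicates above the hit threshold derived in the original primary screen, cut at about 15% in these data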
A number is an active result; i = inactive; ? = inconclusive; nt = not tested or not shown.

SMILES | HTR2A ag | VIM-2 inh | dFosB activator | IMP-1 inh | OPRM1 ag | m5-HT2A ag conf
COCCNc1nc(NCCN2CCNC2=O)c2sc(-c3ccccc3)cc2n1 | i | nt | nt | nt | nt | nt
CC(=O)N1c2ccc(S(=O)(=O)NCCC(=O)Nc3ncccc3C)cc2CC1C (stereo not drawn) | 15 | i | i | i | i | i
CC(C)c1ccc(N(CC(=O)NC(C)(C)C)C(=O)CCC(=O)Nc2nccs2)cc1 | 29 | i | i | i | i | i
Cc1nc(NC(=O)c2ccco2)sc1C(=O)O | 18.6 | i | i | i | i | i
C=CCOC(=O)c1ccccc1C(=O)OCC1CO1 (stereo not drawn) | 22.7 | nt | i | nt | i | i
OCCc1c[nH]c2cc(F)ccc12 | i | i | i | i | nt | nt
COc1ccc(CN2CCN(c3ncccn3)CC2)c(C)c1C | 34 | i | i | i | i | 130
Cn1cc(-c2csc(C(O)(c3ccccc3)C(F)(F)F)n2)cn1 (stereo not drawn) | i | nt | nt | nt | nt | nt
Cc1ccc(C)c(N2N=C(C(=O)Nc3ccccc3N3CCCC3)CCC2=O)c1 | i | i | i | i | nt | nt
COc1ccc(C(=O)Nc2cccc(NC(=O)c3ccc(OC)c(OC)c3)n2)cc1OC | i | i | i | i | nt | nt
CC(CNC(=O)[C@@H](Cc1ccccc1)NC(=O)CC[C@H]1O[C@@H](n2ccc(=O)[nH]c2=O)[C@H](O)[C@@H]1O)c1ccccc1 (stereo partly drawn) | i | nt | nt | nt | nt | nt
Cc1ccc(C)c(N2N=C(C(=O)Nc3cccnc3)CCC2=O)c1 | 15.3 | nt | i | nt | i | i
O=C(Cc1ccc(NC2=NC3CS(=O)(=O)CC3S2)cc1)NCc1ccccc1Cl (stereo not drawn) | i | i | i | i | nt | nt
N#Cc1ccccc1NC(=O)C1CCCO1 (stereo not drawn) | i | nt | nt | nt | nt | nt
CC1(/[N+]([O-])=C\c2ccccc2F)CCCCC1=O (stereo not drawn) | 16.4 | i | i | i | i | i
Cc1cn(C2CCCCC2)c(=O)n(-c2ccccc2)c1=O | i | nt | i | nt | nt | nt
CCOC(=O)C1=CN(Cc2ccc(OC)cc2)C=C(C(=O)OCC)C1c1cccs1 | 16.3 | i | i | i | i | i
CCN1CCCC1CNC(=O)c1ccc2c(c1)NC(=O)/C(=C\c1ccccc1Cl)S2 (stereo not drawn) | i | nt | nt | nt | nt | nt
CCCCN(C(=O)c1cccc(-n2cccc2)c1)c1c(N)n(CCCC)c(=O)[nH]c1=O | i | nt | i | nt | nt | nt
CCN(CC)c1ccc(NC(=O)C2=CCN(S(=O)(=O)c3ccc(F)cc3)CC2)c(C)c1 | 17 | i | i | i | i | i
c1ccc2c(c1)[nH]c1c(N3CCCC3)ncnc12 | i | i | i | i | nt | nt
N#CCC(=N)N1CCN(c2cccc(Cl)c2)CC1 | 15 | i | i | i | i | i
COc1cccc(-n2nnc3c(=O)n(CC(=O)Nc4cc(C)on4)cnc32)c1 | i | i | i | i | nt | nt
CN(C)CCCOC(=O)COc1ccc(C(C)(C)C)cc1 | i | i | i | i | nt | nt
Nn1c(SCC(=O)Nc2ccc3c(c2)OCCO3)nncc1=O | i | i | i | i | nt | nt
SMILES | HTR2A ag | VIM-2 inh | dFosB activator | IMP-1 inh | OPRM1 ag | m5-HT2A ag conf
NC[C@H](O)c1ccc(O)c(O)c1 | 35.6 | nt | i | nt | i | 143.3
C=CCn1c(Br)nc2c1c(=O)[nH]c(=O)n2C | 19 | i | i | i | i | i
CN(Cc1ccccc1)C(=O)c1ccc2sc([C@@H]3O[C@H](CO)[C@H](O)[C@H](O)[C@H]3O)nc2c1 | 21 | nt | nt | nt | i | i
Nc1ncnc2c1ncn2[C@@H]1O[C@H](C(=O)N2CCC[C@@H]2C(=O)OCc2ccccc2)[C@@H](O)[C@H]1O | 14.9 | nt | nt | nt | i | i
CC(CCc1ccccc1)NC(=O)CN1CCc2ccccc2C1 (stereo not drawn) | 25 | i | i | i | i | 60
CC1(C)Cc2c(cnn2-c2cccc(F)c2)C(NC(=O)c2ccc(=O)[nH]n2)C1 (stereo not drawn) | i | i | i | i | nt | nt
COc1ccc(OCCCC(=O)Nc2cc(Cl)ccc2-n2cncn2)cc1 | i | nt | i | nt | nt | nt
Cc1nnc(SCC(=O)NNC(=O)c2ccc(F)cc2)n1Cc1ccccc1 | i | nt | i | nt | nt | nt
CCOC(=O)N1CCC(c2cc(=O)n3[nH]cc(C(=O)OC)c3n2)CC1 | 20 | i | i | i | i | i
COc1ccc(OC)c(S(=O)(=O)N(C)CC(=O)Nc2ccccc2OC)c1 | 15.9 | i | i | i | i | i
O=C(CSc1nnc(NC(=O)c2ccc3c(c2)OCO3)s1)NCc1ccco1 | i | i | ? | i | nt | nt
C[n+]1c(-c2ccc(C=NNC(=O)c3ccc(C(=O)NN=Cc4ccc(-c5cn6ccccc6[n+]5C)cc4)cc3)cc2)cn2ccccc21 | nt | nt | i | nt | nt | nt
C=CCn1c(=O)/c(=C/c2ccc(C)o2)s/c1=C(/C#N)C(=O)c1ccccc1 | 14.8 | i | i | i | i | i
CC1CC(CCC(=O)NC(=S)Nc2ccc(Cl)cn2)C(=O)O1 (stereo not drawn) | i | i | i | i | nt | nt
Cn1c(=O)c2c(nc(Oc3ccccc3N)n2C)n(C)c1=O | 16.0 | i | i | i | i | i
CN(C)S(=O)(=O)c1cc(C(=O)Nc2ccccc2C(=O)NC2CC2)ccc1Cl | i | nt | i | nt | nt | nt
CC(C)C[C@H]1CN(CCCC[C@H]2CNC(=O)C(=O)N2CCc2ccc(O)cc2)C(=O)C(=O)N1CCc1ccccc1 | i | nt | nt | nt | nt | nt
O=C(c1cccc(Cl)c1)N1CCN(S(=O)(=O)c2ccc(Cl)s2)CC1 | 16 | nt | i | nt | i | i
Cc1ccc(C)c(N2CCN(C(=O)c3cc4c(C)nc5ccccc5c4o3)CC2)c1 | i | i | i | i | nt | nt
CCC(C(=O)Nc1ccc2[nH]ncc2c1)c1ccccc1 (stereo not drawn) | i | i | i | i | nt | nt
CC1=C(C(=O)Nc2cccc(C(=O)N3CCN(c4cccc(C(F)(F)F)c4)CC3)c2)SCCO1 | i | i | i | i | nt | nt
COc1ccc(C2CC=C(C(C)=O)CN2S(=O)(=O)c2ccc(C)cc2)cc1 (stereo not drawn) | i | nt | nt | nt | nt | nt
COc1ccc(NC(=O)CCCNC(=O)c2ccc(Cl)cc2)cc1S(=O)(=O)N1CCOCC1 | 15 | nt | i | nt | i | i
N#CC1(Cc2ccccc2Cl)c2ccccc2C=CN1C(=O)c1ccccc1 (stereo not drawn) | 19 | i | i | i | i | i
C=CC[C@]12CCc3ccccc3C1N(c1ccc(C(=O)OCC)cc1)C2=O (stereo partly drawn) | i | nt | i | nt | nt | nt
SMILES | HTR2A ag | VIM-2 inh | dFosB activator | IMP-1 inh | OPRM1 ag | m5-HT2A ag conf
CCOC(=O)[C@H]1[C@H]2COc3ccc(OC)cc3[C@@H]2N2C(=O)[C@H](C)NC(=O)[C@@]12C | 20 | nt | i | nt | i | i
Cc1nn(Cc2ccc(Cl)c(Cl)c2)c(C)c1NC(=O)c1cc(-c2ccc3c(c2)OCO3)on1 | i | i | i | i | nt | nt
CCOC(=O)CCCCCC(=O)Nc1ccc2c(c1)CC(=O)N([C@@H](C)CO)C[C@H](C)[C@@H](CN(C)C(=O)Nc1ccc3c(c1)OCO3)O2 | i | nt | i | nt | nt | nt
Cc1ccc(OCCC(=O)OCC(=O)Nc2ccccc2)cc1 | 17 | i | i | i | i | i
CC(=O)Nc1ccc(S(=O)(=O)N2c3ccccc3NC(=O)CC2C)c(Cl)c1 (stereo not drawn) | 16.9 | i | i | i | i | i
COc1ccc(NC(=O)N2CCC(C(=O)c3ccc4c(c3)OCCO4)CC2)cc1 | 16.6 | i | i | i | i | i
Cc1cc(C)c(NC(=O)CN(C)C(=O)CNC(=O)c2cccs2)c(C)c1 | i | nt | i | nt | nt | nt
O=[N+]([O-])c1cc2ncccc2c2ncccc12 | 15 | nt | nt | nt | i | i
O=C(Cc1cc(C(F)(F)F)cc(C(F)(F)F)c1)Nc1c(-c2ccccc2)[nH][nH]c1=O | 28 | nt | nt | nt | i | i
COc1cc(OC)cc(C(=O)NCC(=O)N2CCC(C)CC2)c1 | 28 | i | i | i | i | i
Cc1ccc(C)c(NC(=O)c2ccc3c(c2)CCN3S(C)(=O)=O)c1 | i | nt | nt | nt | nt | nt
